The target of data set [1] is T1, Prostaglandin G/H synthase 1 (Ovis aries, UniProt P05979).
T1 sequence (P05979 whole entry): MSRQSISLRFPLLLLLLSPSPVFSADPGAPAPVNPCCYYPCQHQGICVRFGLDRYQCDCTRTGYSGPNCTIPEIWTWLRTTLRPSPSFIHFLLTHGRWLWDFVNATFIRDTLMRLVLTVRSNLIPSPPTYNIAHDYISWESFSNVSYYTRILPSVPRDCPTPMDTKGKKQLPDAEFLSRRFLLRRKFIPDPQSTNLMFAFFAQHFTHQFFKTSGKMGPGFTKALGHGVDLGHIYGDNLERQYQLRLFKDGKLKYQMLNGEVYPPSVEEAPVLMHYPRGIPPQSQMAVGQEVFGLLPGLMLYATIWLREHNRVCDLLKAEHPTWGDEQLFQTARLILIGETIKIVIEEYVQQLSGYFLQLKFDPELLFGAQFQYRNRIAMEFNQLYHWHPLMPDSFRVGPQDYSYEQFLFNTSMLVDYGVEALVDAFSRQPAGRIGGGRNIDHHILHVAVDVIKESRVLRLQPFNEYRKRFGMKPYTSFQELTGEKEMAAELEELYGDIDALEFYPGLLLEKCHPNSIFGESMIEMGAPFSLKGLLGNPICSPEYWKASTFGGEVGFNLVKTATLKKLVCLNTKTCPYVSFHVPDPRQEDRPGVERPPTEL
The data set is described as follows: Inhibition of ovine COX-1 using arachidonic acid as substrate in presence of hemin by TMPD reagent-based colorimetry.

A short description of data set [2]: Acute toxicity in female Wistar rat assessed as drug tolerance up to 500 mg/kg, po measured for 14 days. To be noted: in vivo, 336 h, time 14 day. In kind it is organism-based. In outline: (§1)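 Followed OECD 423 guideline in healthy female Wistar rats weighing 200–250 g. Animals were housed at 25 ± 2 °C and 45–60% RH on a 12 h light/dark cycle, with free access to water and food.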

Data set [3] can be described thus: Acute toxicity in female Wistar rat assessed as detrimental effects up to 500 mg/kg, po measured for 14 days. Type of data set: organism-based. As to conditions: in vivo, 336 h, time 14 day. In outline: as §1
Data set [4] is described as follows: Acute toxicity in female Wistar rat assessed as animal mortality up to 500 mg/kg, po measured for 14 days. Type of data set: organism-based. As to conditions: in vivo, 336 h, time 14 day. The method in brief:
as §1

In data set [5] the test system is Rattus norvegicus. The data set is described as follows: Anti-inflammatory activity in carrageenan-induced paw edema Wistar rat model assessed as swelling thickness of paw at 20 mg/kg, po measured immediately by digital vernier caliper (reference value: 3.48 +/- 0.21 millimeter). In kind it is functional. On the technique in general: In the carrageenan paw model, swelling and tenderness develop within hours.

Data set [6] relates to Rattus norvegicus. Nature of the data set: Anti-inflammatory activity in carrageenan-induced paw edema Wistar rat model assessed as swelling thickness of paw at 20 mg/kg, po measured after 1 hr by digital vernier caliper (reference value: 8.47 +/- 0.25 millimeter). In kind it is functional.
Data set [7] deals with Rattus norvegicus. The data set is described as follows: Anti-inflammatory activity in carrageenan-induced paw edema Wistar rat model assessed as swelling thickness of paw at 5 mg/kg, po measured after 2 hrs by digital vernier caliper (reference value: 8.65 +/- 0.53 millimeter). In kind it is functional.
The test system of data set [8] is Rattus norvegicus. Nature of the data set: Anti-inflammatory activity in carrageenan-induced paw edema Wistar rat model assessed as swelling thickness of paw at 20 mg/kg, po measured after 2 hrs by digital vernier caliper (reference value: 8.65 +/- 0.53 millimeter). Type of data set: functional.
The test system of data set [9] is Rattus norvegicus. The data set is described as follows: Anti-inflammatory activity in carrageenan-induced paw edema Wistar rat model assessed as swelling thickness of paw at 10 mg/kg, po measured after 3 hrs by digital vernier caliper (reference value: 8.56 +/- 0.45 millimeter). Type of data set: functional.
Data set [10] deals with Rattus norvegicus. Nature of the data set: Anti-inflammatory activity in carrageenan-induced paw edema Wistar rat model assessed as swelling thickness of paw at 5 mg/kg, po measured after 4 hrs by digital vernier caliper (reference value: 8.36 +/- 0.78 millimeter). In kind it is functional.
The subject of data set [11] is Rattus norvegicus. The data set is described as follows: Anti-inflammatory activity in carrageenan-induced paw edema Wistar rat model assessed as swelling thickness of paw at 10 mg/kg, po measured after 5 hrs by digital vernier caliper (reference value: 8.47 +/- 0.32 millimeter). Type of data set: functional.
Data set [12] deals with Rattus norvegicus. Nature of the data set: Anti-inflammatory activity in carrageenan-induced paw edema Wistar rat model assessed as swelling thickness of paw at 20 mg/kg, po measured after 5 hrs by digital vernier caliper (reference value: 8.47 +/- 0.32 millimeter). In kind it is functional.
The test system of data set [13] is Rattus norvegicus. Nature of the data set: Anti-inflammatory activity in carrageenan-induced paw edema Wistar rat model assessed as swelling thickness of paw at 10 mg/kg, po measured after 6 hrs by digital vernier caliper (reference value: 8.33 +/- 0.42 millimeter). Type of data set: functional.
In data set [14] the test system is Rattus norvegicus. Nature of the data set: Anti-inflammatory activity in carrageenan-induced paw edema Wistar rat model assessed as decrease in IL-6 level in paw tissue at 5 to 20 mg/kg, po measured for 6 hrs by ELISA. Type of data set: functional, organism-based. To be noted: dose 5-20 mg/kg. The method in brief: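 Paw tissue taken from carrageenan-edema rats dosed orally at 5, 10 or 20 mg kg−1. Tissue rinsed in PBS pH 7.4, minced, homogenized, filtered and centrifuged at 2000 rpm for 20 min at 4 °C. Supernatant assayed by ELISA for PGE2, IL-6, TNF-α and IL-10. Data as mean ± SD.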

Data set [15] deals with Rattus norvegicus. Nature of the data set: Anti-inflammatory activity in arachidonic acid-induced paw edema Wistar rat model assessed as swelling thickness of paw at 10 mg/kg, po measured after 1 hr by digital vernier caliper (reference value: 6.51 +/- 0.37 millimeter). Type of data set: functional.
Data set [16] relates to Rattus norvegicus. Nature of the data set: Anti-inflammatory activity in arachidonic acid-induced paw edema Wistar rat model assessed as swelling thickness of paw at 20 mg/kg, po measured after 1 hr by digital vernier caliper (reference value: 6.51 +/- 0.37 millimeter). Type of data set: functional.
Data set [17] deals with Rattus norvegicus. Nature of the data set: Anti-inflammatory activity in arachidonic acid-induced paw edema Wistar rat model assessed as protection against swelling thickness of paw at 5 mg/kg, po measured after 1 hr by digital vernier caliper (reference value: 0 %). In kind it is functional.
Data set [18] deals with Rattus norvegicus. The data set is described as follows: Anti-inflammatory activity in arachidonic acid-induced paw edema Wistar rat model assessed as protection against swelling thickness of paw at 10 mg/kg, po measured after 1 hr by digital vernier caliper (reference value: 0 %). In kind it is functional.
For data set [19], the system named is Rattus norvegicus. Nature of the data set: Anti-inflammatory activity in arachidonic acid-induced paw edema Wistar rat model assessed as protection against swelling thickness of paw at 20 mg/kg, po measured after 1 hr by digital vernier caliper (reference value: 0 %). In kind it is functional.
Data set [20] can be described thus: Toxicity in fasting Wistar rat assessed as ulcer score at 20 mg/kg, po via gavage treated for 3 days consecutively by H and E staining based analysis (reference value: 0). In kind it is organism-based. As to conditions: in vivo, 72 h, time 3 day. The method in brief: (§2)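 Fasted rats, n = 6/group, gavaged once daily for 3 days in 0.3% Na CMC (vehicle control 0.3% CMC); killed under anaesthesia 6 h after day-3 dose; stomachs saline-washed, mucosa examined with hand lens; ulcer score, index and % ulceration by reported scoring; some stomachs formalin-fixed, H&E stained.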

The nature of data set [21]: Toxicity in fasting Wistar rat assessed as ulceration at 20 mg/kg, po via gavage treated for 3 days consecutively by H and E staining based analysis (reference value: 0 %). In kind it is organism-based. As to conditions: in vivo, 72 h, time 3 day. In outline:
as §2

Data set [22] is described as follows: Toxicity in Wistar rat assessed as change in serum ALT level at 20 mg/kg, po. In kind it is organism-based. To be noted: in vivo. In outline:
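Rats dosed orally in 0.3% Na CMC; retro-orbital blood clotted at room temperature, serum separated at 2000 rpm, 20 min, 4 °C; ALT, AST, creatinine and urea by commercial kits; n = 6 per group, mean ± SD; Tukey test after repeated-measures one-way ANOVA.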

The source made the active and inactive calls. The rule behind the calls is not given here.

For the molecule `Clc1ccc(-c2nnc(CN3CCN(C(c4ccccc4)c4ccc(Cl)cc4)CC3)o2)cc1` (centres undefined), in data set [1], the concentration for half-maximal inhibition (IC50) was 34.1 µM. Moreover, the Activity entry in data set [2] is “Non-toxic”; in data set [3], “Non-toxic”; in data set [4], “Non-toxic”; in the data set with Rattus norvegicus [5], 3.43 mm; in the data set with Rattus norvegicus [6], 5.12 mm; with Rattus norvegicus [7] it was 5.63 mm. For the same molecule, the Activity in the data set with Rattus norvegicus [8] was 4.11 mm; with Rattus norvegicus [9], 3.47 mm; in the data set on Rattus norvegicus [10], 4.18 mm; in the data set on Rattus norvegicus [11], 3.29 mm; in the data set on Rattus norvegicus [12] it was 3.24 mm; in the data set on Rattus norvegicus [13], 3.37 mm. The Activity is given as 2.01 mm in the data set with Rattus norvegicus [15]; 1.94 mm in the data set on Rattus norvegicus [16]; 56.12% in the data set with Rattus norvegicus [17]; 69.22% with Rattus norvegicus [18]; 70.21% with Rattus norvegicus [19]; 0.018 in data set [20]. For the same molecule, the values for the Activity in [21] and in data set [22] were 1.25% and “Non-toxic”, respectively. The outcome with Rattus norvegicus [14] was Active.
In the case of `O=[N+]([O-])c1ccc(-c2nnc(CN3CCN(C(c4ccccc4)c4ccc(Cl)cc4)CC3)o2)cc1` (centres undefined), in [1], the IC50 stood at 41.1 µM. Moreover, the Activity result was “Non-toxic” in [2]; “Non-toxic” in data set [3]; “Non-toxic” in [4]; 3.65 mm in the data set with Rattus norvegicus [5]; 5.16 mm in the data set with Rattus norvegicus [6]; 5.25 mm in the data set with Rattus norvegicus [7]. Besides, the Activity in the data set on Rattus norvegicus [8] is on record as 4.78 mm; with Rattus norvegicus [9] it was 4.41 mm; in the data set on Rattus norvegicus [10], 4.57 mm; in the data set with Rattus norvegicus [11] it was 3.76 mm; in the data set with Rattus norvegicus [12], 3.96 mm; in the data set with Rattus norvegicus [13] it was 3.89 mm. For the same molecule, the Activity in the data set on Rattus norvegicus [15] worked out at 2.3 mm; in the data set with Rattus norvegicus [16], 2.24 mm; with Rattus norvegicus [17], 55.22%; in the data set with Rattus norvegicus [18], 62.33%; in the data set on Rattus norvegicus [19], 64.36%; in data set [20], 0.093. Besides, the values for the Activity in data set [21] and in [22] were 4.86% and “Non-toxic”, respectively. In addition, the outcome in the data set on Rattus norvegicus [14] was Active.

Broadly, the IC50 is the concentration that inhibits the measured activity by half.

For the origin of these results see ChEMBL document CHEMBL6134766, “Design, synthesis, and evaluation of benzhydrylpiperazine-based novel dual COX-2/5-LOX inhibitors with anti-inflammatory and anti-cancer activity” (RSC Med Chem, 2025).
